# From ChEMBL document CHEMBL1629690, “Development of hexadecyloxypropyl tenofovir (CMX157) for treatment of infection caused by wild-type and nucleoside/nucleotide-resistant HIV” (Antimicrob Agents Chemother, 2010)
# Key:
# [1] = tested on: Human immunodeficiency virus 1; test: Antiviral activity against HIV1 isolate 206 harboring reverse transcriptase D67N/K70R mutant gene by phenosense assay relative to wild type; format: functional
# In short: (§1)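 PhenoSense HIV recombinant virus assay: patient-derived HIV-1 with major NRTI resistance mutations tested against increasing drug concentrations to give inhibition curves. EC50 is the concentration giving 50% inhibition. Fold change is the test recombinant EC50 divided by the EC50 of a drug-sensitive wild-type reference virus. Panel of 30 NRTI-resistant isolates plus two wild-type viruses.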
# [2] = tested on: Human immunodeficiency virus 1; test: Antiviral activity against HIV1 isolate 166 harboring reverse transcriptase L74V mutant gene obtained as site-directed mutant of NL4-3 by phenosense assay; format: functional, organism-based; conditions: Human immunodeficiency virus 1, isolate 166
# In short: (§2)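 Recombinant-virus PhenoSense HIV assay run on a panel of 30 NRTI-resistant HIV-1 mutants and two wild-type viruses. Each virus is tested across increasing drug concentrations to give an inhibition curve and EC50. Fold change is the test recombinant EC50 divided by the EC50 of the drug-sensitive wild-type reference virus.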
# [3] = tested on: Human immunodeficiency virus 1; test: Antiviral activity against HIV1 isolate 220 harboring reverse transcriptase K70E/M184V mutant gene by phenosense assay relative to wild type; format: functional; in short: as §1
# [4] = tested on: Human immunodeficiency virus 1; test: Antiviral activity against HIV1 isolate 212 harboring reverse transcriptase L210W/T215Y mutant gene by phenosense assay relative to wild type; format: functional; in short: as §1
# [5] = tested on: Human immunodeficiency virus 1; test: Antiviral activity against HIV1 isolate 157 harboring reverse transcriptase L74V/M184V mutant gene by phenosense assay; format: functional, organism-based; conditions: Human immunodeficiency virus 1, isolate 157; in short: as §2
# [6] = tested on: Human immunodeficiency virus 1; test: Antiviral activity against HIV1 isolate 071 harboring reverse transcriptase 65R/S68N/184V mutant gene by phenosense assay relative to wild type; format: functional; in short: as §2
# [7] = tested on: Human immunodeficiency virus 1; test: Antiviral activity against HIV1 isolate 194 harboring reverse transcriptase M41L/T215Y/M184V mutant gene by phenosense assay relative to wild type; format: functional; in short: as §2
# [8] = tested on: Human immunodeficiency virus 1; test: Antiviral activity against HIV1 isolate 180 harboring reverse transcriptase K65R mutant gene obtained as site-directed mutant of NL4-3 by phenosense assay relative to wild type; format: functional; in short: as §2
# [9] = tested on: Human immunodeficiency virus 1; test: Antiviral activity against HIV1 isolate 174 harboring reverse transcriptase M184V mutant gene obtained as site-directed mutant of NL4-3 by phenosense assay; format: functional, organism-based; conditions: Human immunodeficiency virus 1, isolate 174; in short: as §2
# [10] = tested on: Human immunodeficiency virus 1; test: Antiviral activity against HIV1 isolate 211 harboring reverse transcriptase D67N/K70R/T215F/K219E/M184V mutant gene by phenosense assay; format: functional, organism-based; conditions: Human immunodeficiency virus 1, isolate 211; in short: as §1
# [11] = tested on: Human immunodeficiency virus 1; test: Antiviral activity against HIV1 isolate 061 harboring reverse transcriptase M41L/D67N/K70R/M184V/L210W/T215Y/K219E mutant gene by phenosense assay; format: functional, organism-based; conditions: Human immunodeficiency virus 1, isolate 061; in short: as §2
# [12] = tested on: Human immunodeficiency virus 1; test: Antiviral activity against HIV1 isolate 069 harboring reverse transcriptase D67E/T69SSG/V75M/M184V/L210W/T215Y mutant gene by phenosense assay; format: functional, organism-based; conditions: Human immunodeficiency virus 1, isolate 069; in short: as §2
# [13] = tested on: Human immunodeficiency virus 1; test: Antiviral activity against HIV1 isolate 200 harboring reverse transcriptase M41L/L210W/T215Y mutant gene by phenosense assay; format: functional, organism-based; conditions: Human immunodeficiency virus 1, isolate 200; in short: as §2
# [14] = tested on: Human immunodeficiency virus 1; test: Antiviral activity against HIV1 isolate 200 harboring reverse transcriptase M41L/L210W/T215Y mutant gene by phenosense assay relative to wild type; format: functional; in short: as §2
# [15] = tested on: Human immunodeficiency virus 1; test: Antiviral activity against HIV1 isolate 217 harboring reverse transcriptase D67N/K70E/M184V mutant gene by phenosense assay relative to wild type; format: functional; in short: as §1
# [16] = tested on: Human immunodeficiency virus 1; test: Antiviral activity against HIV1 isolate 204 harboring reverse transcriptase M41L/L210W/T215Y/M184V mutant gene by phenosense assay relative to wild type; format: functional; in short: as §1
# [17] = tested on: Human immunodeficiency virus 1; test: Antiviral activity against HIV1 isolate 188 harboring reverse transcriptase T215Y/M184V mutant gene by phenosense assay; format: functional, organism-based; conditions: Human immunodeficiency virus 1, isolate 188; in short: as §2
# [18] = tested on: Human immunodeficiency virus 1; test: Antiviral activity against HIV1 isolate 174 harboring reverse transcriptase M184V mutant gene obtained as site-directed mutant of NL4-3 by phenosense assay relative to wild type; format: functional; in short: as §2
# [19] = tested on: Human immunodeficiency virus 1; test: Antiviral activity against HIV1 isolate 069 harboring reverse transcriptase D67E/T69SSG/V75M/M184V/L210W/T215Y mutant gene by phenosense assay relative to wild type; format: functional; in short: as §2
# [20] = tested on: Human immunodeficiency virus 1; test: Antiviral activity against HIV1 isolate 071 harboring reverse transcriptase 65R/S68N/184V mutant gene by phenosense assay; format: functional, organism-based; conditions: Human immunodeficiency virus 1, isolate 071; in short: as §2
# [21] = tested on: Human immunodeficiency virus 1; test: Antiviral activity against HIV1 isolate 070 harboring reverse transcriptase 65R/S68G mutant gene by phenosense assay relative to wild type; format: functional; in short: as §2
# [22] = tested on: Human immunodeficiency virus 1; test: Antiviral activity against HIV1 isolate 220 harboring reverse transcriptase K70E/M184V mutant gene by phenosense assay; format: functional, organism-based; conditions: Human immunodeficiency virus 1, isolate 220; in short: as §1
# [23] = tested on: Human immunodeficiency virus 1; test: Antiviral activity against HIV1 isolate 157 harboring reverse transcriptase L74V/M184V mutant gene by phenosense assay relative to wild type; format: functional; in short: as §2
# [24] = tested on: Human immunodeficiency virus 1; test: Antiviral activity against HIV1 isolate 192 harboring reverse transcriptase M41L/T215Y mutant gene by phenosense assay relative to wild type; format: functional; in short: as §2
# [25] = tested on: Human immunodeficiency virus 1; test: Antiviral activity against HIV1 isolate 201 harboring reverse transcriptase M41L/L210W/T215Y mutant gene by phenosense assay relative to wild type; format: functional; in short: as §1
# [26] = tested on: Human immunodeficiency virus 1; test: Antiviral activity against HIV1 isolate 215 harboring reverse transcriptase D67N/K70E mutant gene by phenosense assay relative to wild type; format: functional; in short: as §1
# [27] = tested on: Human immunodeficiency virus 1; test: Antiviral activity against HIV1 isolate 201 harboring reverse transcriptase M41L/L210W/T215Y mutant gene by phenosense assay; format: functional, organism-based; conditions: Human immunodeficiency virus 1, isolate 201; in short: as §2
# [28] = tested on: Human immunodeficiency virus 1; test: Antiviral activity against HIV1 isolate 060 harboring reverse transcriptase M41L/D67N/K70R/L210W/T215Y/K219E mutant gene by phenosense assay relative to wild type; format: functional; in short: as §2
# [29] = tested on: Human immunodeficiency virus 1; test: Antiviral activity against HIV1 isolate 180 harboring reverse transcriptase K65R mutant gene obtained as site-directed mutant of NL4-3 by phenosense assay; format: functional, organism-based; conditions: Human immunodeficiency virus 1, isolate 180; in short: as §2
# [30] = tested on: Human immunodeficiency virus 1; test: Antiviral activity against HIV1 isolate 203 harboring reverse transcriptase M41L/L210W/T215Y/M184V mutant gene by phenosense assay relative to wild type; format: functional; in short: as §1
# [31] = tested on: Human immunodeficiency virus 1; test: Antiviral activity against HIV1 isolate 188 harboring reverse transcriptase T215Y/M184V mutant gene by phenosense assay relative to wild type; format: functional; in short: as §2
# [32] = tested on: Human immunodeficiency virus 1; test: Antiviral activity against HIV1 isolate 194 harboring reverse transcriptase M41L/T215Y/M184V mutant gene by phenosense assay; format: functional, organism-based; conditions: Human immunodeficiency virus 1, isolate 194; in short: as §2
# [33] = tested on: Human immunodeficiency virus 1; test: Antiviral activity against HIV1 isolate 160 harboring reverse transcriptase S68G/V75(I/T)/F77L/Y115F/F116Y /Q151M mutant gene by phenosense assay relative to wild type; format: functional; in short: as §2
# [34] = tested on: Human immunodeficiency virus 1; test: Antiviral activity against HIV1 isolate 061 harboring reverse transcriptase M41L/D67N/K70R/M184V/L210W/T215Y/K219E mutant gene by phenosense assay relative to wild type; format: functional; in short: as §2
# [35] = tested on: Human immunodeficiency virus 1; test: Antiviral activity against HIV1 isolate 058 harboring reverse transcriptase M41L/D67N/K70R/L210W/T215F/K219Q mutant gene by phenosense assay relative to wild type; format: functional; in short: as §2
# [36] = tested on: Human immunodeficiency virus 1; test: Antiviral activity against HIV1 isolate 185 harboring reverse transcriptase T215Y mutant gene by phenosense assay relative to wild type; format: functional; in short: as §2
Compound,fold change (FC) [1],EC50 [2] [µM],fold change (FC) [3],fold change (FC) [4],EC50 [5] [µM],fold change (FC) [6],fold change (FC) [7],fold change (FC) [8],EC50 [9] [µM],EC50 [10] [µM],EC50 [11] [µM],EC50 [12] [µM],EC50 [13] [µM],fold change (FC) [14],fold change (FC) [15],fold change (FC) [16],EC50 [17] [µM],fold change (FC) [18],fold change (FC) [19],EC50 [20] [µM],further results
Nc1nc(NC2CC2)c2ncn([C@H]3C=C[C@@H](CO)C3)c2n1 [ABACAVIR],1.4,3.3,5.9,2.1,9.2,6.6,5.4,2.6,4.7,7.7,22,47,5,2.8,2.9,5,7.6,2.6,26,12,fold change (FC) [21]: 3.2; EC50 [22]: 10 µM; fold change (FC) [23]: 5.2; fold change (FC) [24]: 1.9; fold change (FC) [25]: 2.4; fold change (FC) [26]: 1.4; EC50 [27]: 4.2 µM; fold change (FC) [28]: 4.7; EC50 [29]: 4.6 µM; fold change (FC) [30]: 4.6; fold change (FC) [31]: 4.3; EC50 [32]: 9.6 µM; fold change (FC) [33]: 19; fold change (FC) [34]: 9.1; fold change (FC) [35]: 4.4; fold change (FC) [36]: 2.1
O=c1[nH]cnc2c1ncn2[C@H]1CC[C@@H](CO)O1 [DIDANOSINE],1.2,8.1,1.8,1,11,2.6,1.8,2,6.8,8.7,12,24,7.5,1.4,1.3,1.6,7.9,1.2,4.4,14,fold change (FC) [21]: 1.7; EC50 [22]: 9.9 µM; fold change (FC) [23]: 2; fold change (FC) [24]: 1.1; fold change (FC) [25]: 1.1; fold change (FC) [26]: 1.4; EC50 [27]: 5.9 µM; fold change (FC) [28]: 1.5; EC50 [29]: 11 µM; fold change (FC) [30]: 1.5; fold change (FC) [31]: 1.4; EC50 [32]: 10 µM; fold change (FC) [33]: 12; fold change (FC) [34]: 2.1; fold change (FC) [35]: 1.6; fold change (FC) [36]: 1.1
